{
  "source": "ChEMBL document CHEMBL5678815",
  "about": "(Clin Cancer Res, 2017)",
  "key": {"[1]": {"target": "Dual specificity tyrosine-phosphorylation-regulated kinase 1B (Homo sapiens) (UniProt Q9Y463)", "sequence (Q9Y463 whole entry, looked up)": "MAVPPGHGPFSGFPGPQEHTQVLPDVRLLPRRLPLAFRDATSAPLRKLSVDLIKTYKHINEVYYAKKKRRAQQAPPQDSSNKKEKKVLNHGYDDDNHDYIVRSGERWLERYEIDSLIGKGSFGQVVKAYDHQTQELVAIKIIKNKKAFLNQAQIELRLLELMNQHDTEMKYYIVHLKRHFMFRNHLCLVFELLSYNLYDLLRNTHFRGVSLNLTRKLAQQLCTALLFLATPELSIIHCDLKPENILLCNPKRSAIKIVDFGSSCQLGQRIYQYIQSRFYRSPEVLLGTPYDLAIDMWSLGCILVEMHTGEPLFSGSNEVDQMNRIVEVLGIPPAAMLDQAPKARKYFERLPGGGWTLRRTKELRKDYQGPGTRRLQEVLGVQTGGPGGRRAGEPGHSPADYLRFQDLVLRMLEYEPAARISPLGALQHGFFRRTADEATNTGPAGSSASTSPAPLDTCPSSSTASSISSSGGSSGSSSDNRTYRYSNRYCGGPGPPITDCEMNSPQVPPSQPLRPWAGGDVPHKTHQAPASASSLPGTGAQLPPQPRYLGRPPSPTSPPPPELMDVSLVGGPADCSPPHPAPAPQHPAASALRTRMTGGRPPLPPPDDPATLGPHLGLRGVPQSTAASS", "assay": "Inhibition of human DYRK1B assessed as remaining activity at 1 uM by ATP-competition binding assay relative to control", "procedure,_shortened": "(§1)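 KINOMEscan ATP-site-dependent competition binding panel of 395 human kinases, with compound tested at 1 μM. Binding is reported as remaining signal relative to control.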"}, "[2]": {"tested_on": "Mast/stem cell growth factor receptor Kit (Homo sapiens), P10721 [D816V]", "sequence (P10721 whole entry D816V)": "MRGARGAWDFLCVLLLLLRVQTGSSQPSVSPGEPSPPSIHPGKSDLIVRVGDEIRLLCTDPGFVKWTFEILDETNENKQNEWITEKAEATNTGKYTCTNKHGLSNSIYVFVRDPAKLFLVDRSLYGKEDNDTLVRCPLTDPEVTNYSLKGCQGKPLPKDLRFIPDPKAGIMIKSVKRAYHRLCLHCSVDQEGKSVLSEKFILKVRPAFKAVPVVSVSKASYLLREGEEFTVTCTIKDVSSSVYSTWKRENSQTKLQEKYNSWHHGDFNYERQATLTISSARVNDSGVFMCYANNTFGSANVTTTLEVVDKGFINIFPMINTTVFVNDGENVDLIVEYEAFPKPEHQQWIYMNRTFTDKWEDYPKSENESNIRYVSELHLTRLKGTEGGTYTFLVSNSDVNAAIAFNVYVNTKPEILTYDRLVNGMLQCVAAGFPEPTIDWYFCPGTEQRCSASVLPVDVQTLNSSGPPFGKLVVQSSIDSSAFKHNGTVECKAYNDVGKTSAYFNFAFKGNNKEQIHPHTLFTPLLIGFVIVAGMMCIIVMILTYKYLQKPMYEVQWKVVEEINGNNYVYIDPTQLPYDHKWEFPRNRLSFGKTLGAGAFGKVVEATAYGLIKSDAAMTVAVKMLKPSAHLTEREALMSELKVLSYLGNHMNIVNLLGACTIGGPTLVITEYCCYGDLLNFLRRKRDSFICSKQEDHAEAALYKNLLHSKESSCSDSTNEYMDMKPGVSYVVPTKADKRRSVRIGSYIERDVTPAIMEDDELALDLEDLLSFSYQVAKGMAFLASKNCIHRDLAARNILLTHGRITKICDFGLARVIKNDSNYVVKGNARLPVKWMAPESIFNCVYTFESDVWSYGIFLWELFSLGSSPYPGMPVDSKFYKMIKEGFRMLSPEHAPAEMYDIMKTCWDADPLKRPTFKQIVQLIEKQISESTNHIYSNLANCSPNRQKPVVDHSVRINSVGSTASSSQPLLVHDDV", "assay": "Inhibition of human KIT D816V mutant assessed as remaining activity at 1 uM by ATP-competition binding assay relative to control", "procedure,_shortened": "(§2)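 Single-point profiling at 1μM in an ATP-site-dependent competition binding assay across a panel of 395 human kinases, including mutant forms. The read-out is kinase binding signal in the presence of test agent, expressed as inhibition relative to the control signal. This screen assessed noncovalent binding interactions.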"}, "[3]": {"target": "Serine/threonine-protein kinase PAK 6 (Homo sapiens) (UniProt Q9NQU5)", "assay": "Inhibition of human PAK6 assessed as remaining activity at 1 uM by ATP-competition binding assay relative to control", "procedure,_shortened": "as §2"}, "[4]": {"target": "Tyrosine-protein kinase Tec (Homo sapiens) (UniProt P42680)", "assay": "Inhibition of human TEC assessed as remaining activity at 1 uM by ATP-competition binding assay relative to control", "procedure,_shortened": "(§3)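 KINOMEscan ATP-site-dependent competition binding assay across a 395-kinase human panel including mutants; compound tested at 1μM; binding expressed relative to control signal.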"}, "[5]": {"target": "cGMP-dependent protein kinase 1 (Homo sapiens) (UniProt Q13976)", "sequence (Q13976 whole entry)": "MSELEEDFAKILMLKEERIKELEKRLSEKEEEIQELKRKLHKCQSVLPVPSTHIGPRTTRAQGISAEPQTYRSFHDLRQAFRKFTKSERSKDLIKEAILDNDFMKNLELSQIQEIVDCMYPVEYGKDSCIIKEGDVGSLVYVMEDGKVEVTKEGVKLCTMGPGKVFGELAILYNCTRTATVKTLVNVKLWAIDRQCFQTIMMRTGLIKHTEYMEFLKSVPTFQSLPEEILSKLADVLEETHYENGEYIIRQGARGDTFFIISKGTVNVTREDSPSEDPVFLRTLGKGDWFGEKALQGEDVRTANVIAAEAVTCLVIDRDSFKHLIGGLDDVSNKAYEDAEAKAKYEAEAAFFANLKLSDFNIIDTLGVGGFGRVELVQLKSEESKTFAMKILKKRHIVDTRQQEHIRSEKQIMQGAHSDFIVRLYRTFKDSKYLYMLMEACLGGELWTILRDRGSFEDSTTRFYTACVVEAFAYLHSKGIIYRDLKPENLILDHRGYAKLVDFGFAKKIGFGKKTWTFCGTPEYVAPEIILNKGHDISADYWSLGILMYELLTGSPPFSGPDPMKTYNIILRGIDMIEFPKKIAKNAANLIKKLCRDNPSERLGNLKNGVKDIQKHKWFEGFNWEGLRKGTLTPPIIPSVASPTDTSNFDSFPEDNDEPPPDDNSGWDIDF", "assay": "Inhibition of human PRKG1 assessed as remaining activity at 1 uM by ATP-competition binding assay relative to control", "procedure,_shortened": "(§4)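 Single-concentration (1 μM) screen in an ATP-site-dependent competition binding assay (KINOMEscan, outsourced) covering 395 human kinases, mutants included. Non-covalent binding was read as the remaining signal relative to the control signal.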"}, "[6]": {"target": "Serine/threonine-protein kinase PAK 4 (Homo sapiens) (UniProt O96013)", "sequence (O96013 whole entry, looked up)": "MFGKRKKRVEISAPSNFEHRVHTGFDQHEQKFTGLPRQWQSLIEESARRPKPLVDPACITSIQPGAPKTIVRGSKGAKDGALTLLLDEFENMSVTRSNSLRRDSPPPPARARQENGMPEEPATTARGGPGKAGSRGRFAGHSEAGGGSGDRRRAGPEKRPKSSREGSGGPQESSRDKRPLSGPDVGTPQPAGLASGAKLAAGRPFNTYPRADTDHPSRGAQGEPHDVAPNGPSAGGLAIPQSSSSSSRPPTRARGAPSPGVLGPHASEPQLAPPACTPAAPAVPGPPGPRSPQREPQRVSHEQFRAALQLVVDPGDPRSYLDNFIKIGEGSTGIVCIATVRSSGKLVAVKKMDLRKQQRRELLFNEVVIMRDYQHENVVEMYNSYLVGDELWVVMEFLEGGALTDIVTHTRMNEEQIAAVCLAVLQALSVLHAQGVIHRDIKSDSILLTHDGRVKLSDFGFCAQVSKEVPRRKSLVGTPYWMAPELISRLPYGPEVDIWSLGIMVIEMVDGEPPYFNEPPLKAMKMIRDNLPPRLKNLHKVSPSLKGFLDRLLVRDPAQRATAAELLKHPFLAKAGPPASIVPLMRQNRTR", "assay": "Inhibition of human PAK4 assessed as remaining activity at 1 uM by ATP-competition binding assay relative to control", "procedure,_shortened": "as §2"}, "[7]": {"target": "Serine/threonine-protein kinase PAK 2 (Homo sapiens) (UniProt Q13177)", "sequence (Q13177 whole entry)": "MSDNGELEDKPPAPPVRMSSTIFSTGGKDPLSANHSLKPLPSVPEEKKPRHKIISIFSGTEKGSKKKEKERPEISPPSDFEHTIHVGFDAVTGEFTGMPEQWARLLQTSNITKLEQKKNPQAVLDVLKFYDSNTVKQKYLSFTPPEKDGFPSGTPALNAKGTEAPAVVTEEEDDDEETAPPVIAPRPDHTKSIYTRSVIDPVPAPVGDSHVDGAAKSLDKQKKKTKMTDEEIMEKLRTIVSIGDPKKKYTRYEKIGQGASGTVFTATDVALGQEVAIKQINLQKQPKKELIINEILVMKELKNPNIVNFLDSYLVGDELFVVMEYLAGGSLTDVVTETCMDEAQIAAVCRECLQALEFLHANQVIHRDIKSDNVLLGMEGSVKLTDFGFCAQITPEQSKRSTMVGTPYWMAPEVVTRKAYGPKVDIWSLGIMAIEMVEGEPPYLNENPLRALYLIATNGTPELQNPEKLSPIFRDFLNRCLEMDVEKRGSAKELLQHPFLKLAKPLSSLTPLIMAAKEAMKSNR", "assay": "Inhibition of human PAK2 assessed as remaining activity at 1 uM by ATP-competition binding assay relative to control", "procedure,_shortened": "as §2"}, "[8]": {"target": "Casein kinase I isoform gamma-2 (Homo sapiens) (UniProt P78368)", "assay": "Inhibition of human CSNK1G2 assessed as remaining activity at 1 uM by ATP-competition binding assay relative to control", "procedure,_shortened": "as §1"}, "[9]": {"target": "Serine/threonine-protein kinase 17B (Homo sapiens) (UniProt O94768)", "assay": "Inhibition of human DRAK2 assessed as remaining activity at 1 uM by ATP-competition binding assay relative to control", "procedure,_shortened": "as §1"}, "[10]": {"target": "Atypical kinase COQ8B, mitochondrial (Homo sapiens) (UniProt Q96D53)", "assay": "Inhibition of human ADCK4 assessed as remaining activity at 1 uM by ATP-competition binding assay relative to control", "procedure,_shortened": "as §1"}, "[11]": {"assay": "Antileukemic activity against human CLL mononuclear cells xenografted NSG mouse assessed as reduction in spleen cells at 0.3 to 0.16 mg/ml preadministered with compound via drinking water and measured after 3 weeks by flow cytometry analysis relative to control", "type": "functional, CLL mononuclear cell", "design": "scale not given: the % may be the effect or the level left", "conditions": "dose 0.3-0.16 mg/ml, at 0.16 to 0.3 mg/mL", "procedure,_shortened": "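Primary CLL patient mononuclear cells (1 × 10^8 per mouse) engrafted into NSG mice on day 0 after busulfan priming on day −1. Vehicle or drug was given in drinking water from day −1. Mice were killed 3 weeks after engraftment; spleens homogenized, filtered and RBC-lysed; whole blood collected. Six patients, 2–5 mice per patient; paired t-test per patient.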"}, "[12]": {"tested_on": "Fibroblast growth factor receptor 3 (Homo sapiens), P22607 [G697C]", "sequence (P22607 whole entry G697C)": "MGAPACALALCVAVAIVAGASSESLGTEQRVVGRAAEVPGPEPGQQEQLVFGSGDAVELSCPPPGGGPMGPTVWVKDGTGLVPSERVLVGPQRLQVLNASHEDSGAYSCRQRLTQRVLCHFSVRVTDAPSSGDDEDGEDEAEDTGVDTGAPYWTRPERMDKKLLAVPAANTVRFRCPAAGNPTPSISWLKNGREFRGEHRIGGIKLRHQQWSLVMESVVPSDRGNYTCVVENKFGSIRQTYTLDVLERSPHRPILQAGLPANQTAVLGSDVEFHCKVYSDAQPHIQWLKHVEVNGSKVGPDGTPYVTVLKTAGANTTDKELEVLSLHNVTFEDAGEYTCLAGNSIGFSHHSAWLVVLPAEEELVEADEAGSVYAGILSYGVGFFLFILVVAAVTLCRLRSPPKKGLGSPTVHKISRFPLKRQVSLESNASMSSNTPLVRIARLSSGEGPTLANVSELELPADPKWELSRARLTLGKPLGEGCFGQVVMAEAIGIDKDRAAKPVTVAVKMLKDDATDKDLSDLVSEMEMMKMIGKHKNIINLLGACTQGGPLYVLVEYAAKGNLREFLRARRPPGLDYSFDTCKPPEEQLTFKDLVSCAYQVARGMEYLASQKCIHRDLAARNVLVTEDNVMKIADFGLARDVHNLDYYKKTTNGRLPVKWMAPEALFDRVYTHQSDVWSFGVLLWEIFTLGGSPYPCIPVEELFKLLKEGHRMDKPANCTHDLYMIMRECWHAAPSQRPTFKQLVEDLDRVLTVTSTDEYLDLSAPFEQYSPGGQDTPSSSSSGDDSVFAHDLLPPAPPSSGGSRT", "assay": "Inhibition of human FGFR3 G697C mutant assessed as remaining activity at 1 uM by ATP-competition binding assay relative to control", "procedure,_shortened": "as §2"}, "[13]": {"target": "cAMP-dependent protein kinase catalytic subunit alpha (Homo sapiens) (UniProt P17612)", "assay": "Inhibition of human PKAC-alpha assessed as remaining activity at 1 uM by ATP-competition binding assay relative to control", "procedure,_shortened": "as §4"}, "[14]": {"target": "3-phosphoinositide-dependent protein kinase 1 (Homo sapiens) (UniProt O15530)", "assay": "Inhibition of human PDPK1 assessed as remaining activity at 1 uM by ATP-competition binding assay relative to control", "procedure,_shortened": "as §2"}, "[15]": {"target": "Calcium/calmodulin-dependent protein kinase type 1G (Homo sapiens) (UniProt Q96NX5)", "assay": "Inhibition of human CAMK1G assessed as remaining activity at 1 uM by ATP-competition binding assay relative to control", "procedure,_shortened": "as §1"}, "[16]": {"tested_on": "Epidermal growth factor receptor (Homo sapiens), P00533 [UNDEFINED MUTATION]", "assay": "Inhibition of human EGFR L747-E749del/A750P mutant assessed as remaining activity at 1 uM by ATP-competition binding assay relative to control", "procedure,_shortened": "as §3"}, "[17]": {"tested_on": "Mast/stem cell growth factor receptor Kit (Homo sapiens), P10721 [V559D]", "sequence (P10721 whole entry V559D)": "as the sequence (P10721 whole entry D816V) above, with V559D, V816D counted along it", "assay": "Inhibition of human KIT V559D mutant assessed as remaining activity at 1 uM by ATP-competition binding assay relative to control", "procedure,_shortened": "as §2"}, "[18]": {"target": "Serine/threonine-protein kinase PAK 1 (Homo sapiens) (UniProt Q13153)", "assay": "Inhibition of human PAK1 assessed as remaining activity at 1 uM by ATP-competition binding assay relative to control", "procedure,_shortened": "as §2"}, "[19]": {"target": "Serine/threonine-protein kinase Nek7 (Homo sapiens) (UniProt Q8TDX7)", "sequence (Q8TDX7 whole entry, looked up)": "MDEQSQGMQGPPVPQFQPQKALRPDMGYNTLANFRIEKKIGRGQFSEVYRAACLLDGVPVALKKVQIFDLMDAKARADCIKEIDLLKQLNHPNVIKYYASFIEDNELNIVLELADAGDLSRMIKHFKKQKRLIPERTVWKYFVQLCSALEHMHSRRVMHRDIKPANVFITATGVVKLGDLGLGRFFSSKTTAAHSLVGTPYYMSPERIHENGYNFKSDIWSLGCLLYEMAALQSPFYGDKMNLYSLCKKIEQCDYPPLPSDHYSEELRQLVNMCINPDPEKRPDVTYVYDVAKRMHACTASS", "assay": "Inhibition of human NEK7 assessed as remaining activity at 1 uM by ATP-competition binding assay relative to control", "procedure,_shortened": "as §2"}, "[20]": {"target": "Receptor tyrosine-protein kinase erbB-4 (Homo sapiens) (UniProt Q15303)", "assay": "Inhibition of human ERBB4 at <100 nM by ATP-Competition Binding Assay"}, "[21]": {"target": "SRSF protein kinase 3 (Homo sapiens) (UniProt Q9UPE1)", "assay": "Inhibition of human SRPK3 assessed as remaining activity at 1 uM by ATP-competition binding assay relative to control", "procedure,_shortened": "as §4"}, "[22]": {"target": "RAC-beta serine/threonine-protein kinase (Homo sapiens) (UniProt P31751)", "assay": "Inhibition of human AKT2 assessed as remaining activity at 1 uM by ATP-competition binding assay relative to control", "procedure,_shortened": "as §1"}, "[23]": {"target": "Serine/threonine-protein kinase PRP4 homolog (Homo sapiens) (UniProt Q13523)", "assay": "Inhibition of human PRP4 assessed as remaining activity at 1 uM by ATP-competition binding assay relative to control", "procedure,_shortened": "as §4"}, "[24]": {"target": "Activated CDC42 kinase 1 (Homo sapiens) (UniProt Q07912)", "assay": "Inhibition of human TNK2 assessed as remaining activity at 1 uM by ATP-competition binding assay relative to control", "procedure,_shortened": "as §4"}, "[25]": {"target": "Serine/threonine-protein kinase 26 (Homo sapiens) (UniProt Q9P289)", "sequence (Q9P289 2-416 limits assumed)": "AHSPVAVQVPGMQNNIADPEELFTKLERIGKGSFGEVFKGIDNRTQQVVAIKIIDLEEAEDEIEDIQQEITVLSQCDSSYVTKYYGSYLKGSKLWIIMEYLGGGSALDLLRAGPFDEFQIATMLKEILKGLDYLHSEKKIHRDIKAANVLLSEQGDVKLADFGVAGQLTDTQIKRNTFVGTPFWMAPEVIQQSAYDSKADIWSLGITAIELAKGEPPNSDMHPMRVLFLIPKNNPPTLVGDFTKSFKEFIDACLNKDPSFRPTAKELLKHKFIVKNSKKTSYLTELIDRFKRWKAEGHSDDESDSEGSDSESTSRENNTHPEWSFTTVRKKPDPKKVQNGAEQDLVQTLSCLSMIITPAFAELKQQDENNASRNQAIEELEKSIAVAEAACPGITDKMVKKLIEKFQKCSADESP", "assay": "Inhibition of human MST4 assessed as remaining activity at 1 uM by ATP-competition binding assay relative to control", "procedure,_shortened": "as §2"}, "[26]": {"target": "Uncharacterized serine/threonine-protein kinase SBK3 (Homo sapiens) (UniProt P0C264)", "assay": "Inhibition of human SgK110 assessed as remaining activity at 1 uM by ATP-competition binding assay relative to control", "procedure,_shortened": "as §4"}, "[27]": {"tested_on": "Epidermal growth factor receptor (Homo sapiens), P00533 [L858R]", "assay": "Inhibition of human EGFR L858R mutant assessed as remaining activity at 1 uM by ATP-competition binding assay relative to control", "procedure,_shortened": "as §3"}},
  "note": "The source made the active and inactive calls. No cut-off for these calls is given here.",
  "data": [
    {"smiles": "CC#CC(=O)N1CCC[C@H]1c1nc(-c2ccc(C(=O)Nc3ccccn3)cc2)c2c(N)nccn12", "note": "[ACALABRUTINIB]", "values": [
      {"measurement": "Activity", "setting": "[1]", "result": 93, "unit": "%"},
      {"measurement": "Activity", "setting": "[2]", "result": 83, "unit": "%"},
      {"measurement": "Activity", "setting": "[3]", "result": 94, "unit": "%"},
      {"measurement": "Activity", "setting": "[4]", "result": 6.4, "unit": "%"},
      {"measurement": "Activity", "setting": "[5]", "result": 70, "unit": "%"},
      {"measurement": "Activity", "setting": "[6]", "result": 88, "unit": "%"},
      {"measurement": "Activity", "setting": "[7]", "result": 78, "unit": "%"},
      {"measurement": "Activity", "setting": "[8]", "result": 82, "unit": "%"},
      {"measurement": "Activity", "setting": "[9]", "result": 88, "unit": "%"},
      {"measurement": "Activity", "setting": "[10]", "result": 88, "unit": "%"},
      {"measurement": "Activity", "setting": "[11]", "result": 33, "unit": "%"},
      {"measurement": "Activity", "setting": "[12]", "result": 77, "unit": "%"},
      {"measurement": "Activity", "setting": "[13]", "result": 77, "unit": "%"},
      {"measurement": "Activity", "setting": "[14]", "result": 67, "unit": "%"},
      {"measurement": "Activity", "setting": "[15]", "result": 95, "unit": "%"},
      {"measurement": "Activity", "setting": "[16]", "result": 87, "unit": "%"},
      {"measurement": "Activity", "setting": "[17]", "result": 53, "unit": "%"},
      {"measurement": "Activity", "setting": "[18]", "result": 87, "unit": "%"},
      {"measurement": "Activity", "setting": "[19]", "result": 80, "unit": "%"},
      {"measurement": "inhibition", "setting": "[20]", "result": "Active"},
      {"measurement": "Activity", "setting": "[21]", "result": 93, "unit": "%"},
      {"measurement": "Activity", "setting": "[22]", "result": 100, "unit": "%"},
      {"measurement": "Activity", "setting": "[23]", "result": 86, "unit": "%"},
      {"measurement": "Activity", "setting": "[24]", "result": 93, "unit": "%"},
      {"measurement": "Activity", "setting": "[25]", "result": 91, "unit": "%"},
      {"measurement": "Activity", "setting": "[26]", "result": 90, "unit": "%"},
      {"measurement": "Activity", "setting": "[27]", "result": 94, "unit": "%"}
    ]}
  ]
}
